Screens deposited in PubChem by several laboratories.
Apaf-1 inh – inhibitors of human Apaf-1 apoptosome, primary screen, biochemical, DEVD-Rh110 fluorescence, uHTS | reconstituted apoptosome caspase-3 activity | 330,000 compounds, 0.71% hits | Apoptotic protease-activating factor 1 (Homo sapiens), O14727 | inhibition, % at 20 µM; active = inhibition of at least 40% at 20 µM;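 also: plate controls were DMSO wells for no effect and DEVD-CHO caspase inhibitor wells for full effect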
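Material: reconstituted apoptosome with Apaf-1, cytochrome c, caspase-9, procaspase-3, dATP. Technique: Rh110 fluorescence intensity. Buffer or medium: pH 7.5 Hepes buffer with CHAPS, BSA, DTT. Times: 30 min plus 50 min, RT.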
Rin1-Abl PPI inh – inhibitors of Rin1-Abl protein binding, primary screen, biochemical, TR-FRET. Tyrosine-protein kinase ABL1 (Homo sapiens) + Ras and Rab interactor 1 (Homo sapiens), …. inhibition, % at 7.35 µM. 360,000 compounds, 0.4% hits. AID 588664, 2011; in the data active = inhibition above about 5%, passing the limit was not always enough
GSTO1 counter – inhibitors of recombinant GSTO1, primary screen, counter-screen for RBBP9 inhibitor project, biochemical, fluorescence polarization; activity-based probe fluorescence polarization; inhibition, % at 5.96 µM; 300,000 compounds, 1.1% hits; AID 1974, 2009;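 active = inhibition above the campaign mean inhibition plus 3 SD, cut at about 35% in these data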;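 also: 0% = GSTO1-1 with DMSO and 100% = wells lacking GSTO1-1 enzyme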
Target sequence (P78417 whole entry, looked up): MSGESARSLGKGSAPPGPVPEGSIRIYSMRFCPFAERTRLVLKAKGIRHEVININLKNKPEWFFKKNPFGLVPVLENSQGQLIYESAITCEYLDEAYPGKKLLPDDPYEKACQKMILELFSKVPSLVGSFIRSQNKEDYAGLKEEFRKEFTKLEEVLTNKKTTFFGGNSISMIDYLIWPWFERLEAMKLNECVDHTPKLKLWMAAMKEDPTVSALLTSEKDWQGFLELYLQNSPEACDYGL
PAD4 FP inh – human PAD4 inhibitors, primary screen, biochemical, fluorescence polarization, 1536-well format; Protein-arginine deiminase type-4 (Homo sapiens), Q9UM07; recombinant PAD4, RCA probe fluorescence polarization; inhibition, % at 6.36 µM; 330,000 compounds, 0.41% hits;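 active = percent inhibition above a cutoff equal to the mean of all tested compounds plus 3 SD, cut at about 15% in these data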;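 also: 0% = PAD4 with RCA probe and DMSO and 100% = probe without PAD4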
UBC13 polyUb – UBC13 polyubiquitin chain formation inhibitors, primary screen, biochemical, TR-FRET, uHTS. 330,000 compounds, 0.47% hits. Ubiquitin-conjugating enzyme E2 N (Homo sapiens), P61088. AID 485273, 2010. inhibition, % at 20 µM; in the data active = inhibition above about 45%, passing the limit was not always enough
Target sequence (P61088 whole entry, looked up): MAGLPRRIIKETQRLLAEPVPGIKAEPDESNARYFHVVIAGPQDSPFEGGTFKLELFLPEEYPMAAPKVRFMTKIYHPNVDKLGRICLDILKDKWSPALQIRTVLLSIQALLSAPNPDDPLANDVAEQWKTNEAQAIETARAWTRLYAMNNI
SUMO HTRF inh – inhibitors of in vitro SUMOylation cascade, primary screen, biochemical, HTRF, uHTS | SUMO-conjugating enzyme UBC9 (Homo sapiens), P63279 | HTRF SUMOylation assay, SAE1/SAE2 + UBC9 | inhibition, % at 35 µM | 290,000 compounds, 0.36% hits; in the data active = inhibition above about 50%, passing the limit was not always enough
Target sequence (P63279 whole entry, looked up): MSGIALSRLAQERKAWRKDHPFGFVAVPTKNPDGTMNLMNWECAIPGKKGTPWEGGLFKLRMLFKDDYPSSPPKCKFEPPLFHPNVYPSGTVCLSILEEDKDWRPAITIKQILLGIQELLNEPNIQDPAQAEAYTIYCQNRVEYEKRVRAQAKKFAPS
GSTO1 inh conf – GSTO1 inhibitor hit confirmation, counter-screen for RBBP9 inhibitor project, biochemical, fluorescence polarization, triplicate | shares compounds with GSTO1 counter | 2,400 compounds, 54% hits | recombinant GSTO1, probe fluorescence polarization | inhibition, % at 5.96 µM | AID 2176, 2009;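 active = inhibition above the primary screen's cutoff, its mean inhibition plus 3 SD, cut at about 35% in these data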;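 also: loss of polarization as inhibitors block binding of rhodamine sulfonate ester activity probe; 0% = GSTO1 with DMSO and 100% = wells lacking GSTO1 enzyme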
GSTO1 recomb ABPP – inhibitors of purified human GSTO1, late-stage follow-up, biochemical, gel ABPP, SE-Rh probe, percent inhibition. shares compounds with GSTO1 counter. recombinant GSTO1, gel ABPP SE-Rh probe fluorescence. inhibition, % at 1 µM. 130 compounds, 30% hits. AID 463110, 2010;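 active = inhibition of the enzyme GSTO1 above about 75%, limit read from the data; inactive = inhibition below that limit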
Starred values were filed as active, the others as inactive; ? = inconclusive; · = not tested or not shown; + = active, no number. Most compounds without a hit are left out; they make up all but 2.2% or so of the library.

SMILES	Apaf-1 inh	Rin1-Abl PPI inh	GSTO1 counter	PAD4 FP inh	UBC13 polyUb	SUMO HTRF inh	GSTO1 inh conf	others
CCOC(=O)c1[nH]c2ccc(OC)cc2c1NC(=O)CN1CCc2ccccc2C1	0	1	51*	-4	15	-2	1
CCN(CC)c1ccc(NS(=O)(=O)c2ccc(OC)cc2)cc1	14	2	56*	3	-14	10	56*
CCN(c1ccccc1)S(=O)(=O)c1ccc(C(=O)NCC(=O)Nc2ccc(F)c(F)c2F)cc1	4	-1	·	0	21	·	·
COc1ccc2[nH]c(=O)cc(C(=O)O)c2c1	-13	3	25	-4	2	44	·
COc1ccc([N+](=O)[O-])cc1N(CC1CO1)S(=O)(=O)c1ccc(C)cc1 (centres undefined)	4	3	88*	2	-3	14	98*	GSTO1 recomb ABPP=44
O=[N+]([O-])c1cc([N+](=O)[O-])c2cccnc2c1Oc1ccccc1O	·	1	50*	4	·	4	6
CO/N=C/C(=N\Nc1ccccc1)C(=O)c1ccccc1	13	2	0	-1	-6	-2	·
COc1ccccc1N1CCN(C(=O)c2ccc(COc3cccc4c3OC(C)(C)C4)cc2)CC1	33	2	0	-1	-8	·	·
COC(=O)C(Cc1c[nH]c2ccccc12)NC(=O)c1ccc2nc[nH]c2c1 (centres undefined)	1	-1	·	·	3	·	·
N#CC1=C2SCN(Cc3ccccc3)CN2C(=O)CC1c1ccccc1F (centres undefined)	24	1	8	5	4	12	·
Cc1ccc2occ(/C=N/O)c(=O)c2c1	-1	0	34	-5	-7	19	·
Cc1ccccc1NC(=O)C(Cl)=C(Cl)Cl	5	4	44*	2	-10	4	24
Cc1ccc([C@H]2C[C@@H](O)[C@H](n3cc(-c4ccc(F)cc4)nn3)CN2Cc2cccs2)cc1	·	3	·	·	·	·	·
C[C@@H]1CN([C@@H](C)CO)C(=O)CCCn2nncc2CO[C@H]1CN(C)S(=O)(=O)c1cccc(C#N)c1	·	1	·	·	·	·	·
COc1ccc(C2CC(c3cccs3)=NN2C(=O)CCl)cc1OC (centres undefined)	15	3	90*	3	0	13	96*
CCn1nc([N+](=O)[O-])c(C(C#N)c2nc3cc(C(F)(F)F)ccc3s2)c(Cl)c1=O (centres undefined)	7	0	51*	14	-144	30	51*
CC(=O)C1=CCC(c2ccccc2F)N(S(=O)(=O)c2ccc(C)cc2)C1 (centres undefined)	·	0	·	·	·	·	·
C/C(CC(=O)Nc1ccccc1C#N)=N\NC(=O)c1ccncc1	-7	3	-5	2	-1	4	·
COC1=C/C(=C/c2c(N)n3c(nc2=O)sc2cc(S(C)(=O)=O)ccc23)C=CC1=O	1	-4	-3	-3	-120	16	·
COC(=O)C1CC(c2ccccc2)N(c2ccccc2)O1 (centres undefined)	·	-4	·	·	·	·	·
CC(=O)Oc1cc2cccc(OC(C)=O)c(=O)c2c(OC(C)=O)c1OC(C)=O	1	23*	67*	-4	-18	30	55*
Cc1ccc2nc(N3CCN(CCO)CC3)nc(-c3ccccc3)c2c1	10	-3	43*	1	19	23	25
O=C(N/N=C/c1ccc(O)c(O)c1O)/C(=C/c1ccc([N+](=O)[O-])cc1)NC(=O)c1ccccc1	36	15*	54*	3	-13	49	1
O=C1CC(c2ccc(O)c(O)c2)Oc2cc(O)cc(O)c21 (centres undefined)	-8	1	43*	-4	16	5	16
Cn1c(=O)c2c(nc(NCc3ccco3)n2Cc2ccc(Cl)cc2Cl)n(C)c1=O	15	-1	-3	0	0	31	·
SMILES	Apaf-1 inh	Rin1-Abl PPI inh	GSTO1 counter	PAD4 FP inh	UBC13 polyUb	SUMO HTRF inh	GSTO1 inh conf	others
CN1CCc2cccc3c2C1Cc1ccc(O)c(O)c1-3 (centres undefined)	50*	4	93*	-2	15	5	9
CC1ON=C(c2ccc(F)cc2)NC1=O (centres undefined)	·	4	·	·	·	·	·
CC(=O)Oc1ccc(OC(C)=O)c(S(=O)(=O)c2ccc(C)c(C)c2)c1	2	-2	47*	-1	6	10	7
Cn1c(=O)c2c(nc(Oc3ccccc3Br)n2C)n(C)c1=O	·	3	·	·	·	-7	·
CCN(CC)c1ccc2c(-c3ccc(S(=O)(=O)O)cc3S(=O)(=O)[O-])c3ccc(=[N+](CC)CC)cc-3oc2c1	-5	-12	198*	·	-202	?	+
O=C(CS(=O)(=O)c1ccc(Cl)cc1)Nc1nccs1	·	-4	·	·	·	·	·
N#Cc1c(=O)c2nc(NCCCO)ncc2n2c(=O)c3ccccc3[nH]c12	19	-2	-8	-9	-38	28	·
CC(C)CC1C(=O)N(Cc2cn(CCC3OCCO3)nn2)CCS(=O)(=O)N1Cc1ccc(-c2ccc(F)nc2)cc1 (centres undefined)	·	-1	·	·	·	·	·
N#CC(=C=[N-])c1nc2ccccc2nc1-[n+]1cccc(NC(=O)c2cccs2)c1	19	-3	54*	-12	-57	26	19
O=C(O)/C=C/c1cn(-c2ccccc2)nc1-c1ccc2c(c1)OCCO2	4	-2	11	2	2	28	·
Brc1cccc(C2Nc3cccc4cccc(c34)N2)c1	12	-1	40*	0	-21	11	8
O=[N+]([O-])c1ccccc1N(CC1CO1)S(=O)(=O)c1ccccc1 (centres undefined)	-1	-1	81*	-1	5	-3	94*	GSTO1 recomb ABPP=12
CC(=O)Nc1nc(-c2ccc(Cl)cc2)nc(C)c1C(C)=O	14	4	44*	0	41	18	4
CC(C)(C)c1cc[n+](C2=C([O-])c3ccccc3C(=O)/C2=N\S(=O)(=O)c2cccs2)cc1	35	-10	80*	2	-118	58	89*
CN(C)c1ccc(NS(=O)(=O)c2ccc(-c3csnn3)cc2)cc1	-4	-4	39*	5	7	5	30
